pIC50, pKi: −log10 of the molar value. Read-outs that look alike come from different tables or passages of the source. Blank lines part the entries; values can stand above or below the compound they belong to.
Legend:
WT-IDE [1] = biological target: T1, WT-IDE (Homo sapiens, UniProt P14735); test: IDE activity in the presence of reducing agents / reversal by DTT; format: biochemical
T1 sequence (P14735 1-1019): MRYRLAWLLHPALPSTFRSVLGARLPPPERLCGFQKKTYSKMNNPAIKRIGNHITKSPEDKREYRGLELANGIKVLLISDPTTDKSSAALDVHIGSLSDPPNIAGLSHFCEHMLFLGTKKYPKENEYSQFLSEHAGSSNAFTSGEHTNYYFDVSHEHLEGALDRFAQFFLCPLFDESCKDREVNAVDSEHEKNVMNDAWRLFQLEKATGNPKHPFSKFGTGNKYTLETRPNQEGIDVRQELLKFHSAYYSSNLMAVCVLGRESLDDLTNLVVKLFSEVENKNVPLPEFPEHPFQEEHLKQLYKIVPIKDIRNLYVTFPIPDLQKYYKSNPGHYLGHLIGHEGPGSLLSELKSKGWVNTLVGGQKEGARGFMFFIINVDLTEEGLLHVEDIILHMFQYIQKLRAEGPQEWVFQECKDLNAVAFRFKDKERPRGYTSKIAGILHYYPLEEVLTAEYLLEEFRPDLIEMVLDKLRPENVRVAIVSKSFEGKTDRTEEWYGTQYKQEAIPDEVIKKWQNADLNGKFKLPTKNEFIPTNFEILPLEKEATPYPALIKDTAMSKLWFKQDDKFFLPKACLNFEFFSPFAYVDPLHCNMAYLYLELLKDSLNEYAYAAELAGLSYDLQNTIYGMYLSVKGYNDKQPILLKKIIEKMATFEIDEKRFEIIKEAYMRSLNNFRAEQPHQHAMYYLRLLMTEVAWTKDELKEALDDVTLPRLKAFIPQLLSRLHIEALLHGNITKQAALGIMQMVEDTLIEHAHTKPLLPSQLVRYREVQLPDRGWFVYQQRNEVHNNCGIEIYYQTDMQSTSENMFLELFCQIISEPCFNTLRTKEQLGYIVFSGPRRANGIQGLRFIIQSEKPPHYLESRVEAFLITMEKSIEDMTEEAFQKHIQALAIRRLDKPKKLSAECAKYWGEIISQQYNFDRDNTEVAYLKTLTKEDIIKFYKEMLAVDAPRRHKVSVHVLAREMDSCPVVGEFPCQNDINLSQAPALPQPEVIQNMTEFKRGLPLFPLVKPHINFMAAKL

[2] = biological target: T2, intracellular pools of IDE (Homo sapiens, UniProt P14735); test: intracellular IDE activity after incubation of intact HEK cells; format: cell-based; details: 10 μM, 36 h
T2 sequence (P14735 1-1019): T1 sequence (P14735 1-1019)
How it was run: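 Confluent HEK monolayers were exposed 36 h to 10 μM compound or DMSO vehicle, and conditioned medium was collected. Cells were washed 3× in PBS and held 30 min in hypotonic 50 mM Tris-HCl at 4 °C. They were scraped, extruded 3× through a 30G needle and spun 10,000 × g, 10 min, 4 °C. Supernatant activity was assayed by FAßB degradation without or with 1 mM DTT.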

extracellular IDE = biological target: T3, extracellular IDE (Homo sapiens, UniProt P14735); test: cell-based IDE activity assay; details: for activity by hit cutoff criteria: Table 1 screening assays
T3 sequence (P14735 1-1019): T1 sequence (P14735 1-1019)
How it was run: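 Extracellular IDE secreted by HEK-293 cells, harvested mechanically rather than by trypsin, served as the endogenous enzyme source. Activity was read by fluorescence polarization with fluoresceinated, biotinylated Aß peptide (FAßB) in DTT-free solutions. The primary screen used a nominal compound concentration of 6 μM. Confirmed hits were retested in dose-response format to give apparent IC50.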

IDE mutant sC819 = test: inhibition of single-cysteine IDE mutant sC819; format: biochemical, human; details: Figure 3B
WT-IDE [3] = biological target: T1, WT-IDE; test: test for irreversible inhibition by 100-fold dilution; format: biochemical; details: 100 nM IDE with high inhibitor concentration 30 min, then 100-fold dilution
How it was run: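 Recombinant WT-IDE activity was measured with FRET1 substrate in DTT-free solutions under three conditions. (1) 1 nM enzyme with "high" inhibitor concentrations. (2) 1 nM enzyme with 100-fold lower concentrations. (3) 100 nM enzyme preincubated 30 min with "high" concentrations, then diluted 100-fold to 1 nM enzyme and "low" inhibitor before assay. Reversible and irreversible reference inhibitors were run alongside.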

[4] = biological target: T4, recombinant wild-type IDE (WT-IDE) (Homo sapiens, UniProt P14735); test: cell-free IDE activity assay with fluorogenic peptide substrate FRET1; format: biochemical
T4 sequence (P14735 1-1019): T1 sequence (P14735 1-1019)

WT-IDE [5] = biological target: T1, WT-IDE; test: kinetics of irreversible inhibition; format: biochemical; details: WT-IDE 2 nM, FRET1 5 μM; rate constant of irreversible step
How it was run: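 Recombinant WT-IDE (2 nM) and FRET1 substrate (5 μM) were monitored continuously at 3-s intervals, starting immediately after adding inhibitor at several concentrations. Curve fits gave observed rate constants, which were plotted against inhibitor concentration. A hyperbolic fit gave kinhib and KM. LE was taken as ΔG/heavy atoms using KM; SEI as pKM/tPSA/100 Å2.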

IDE mutant sC812 = test: inhibition of single-cysteine IDE mutant sC812; format: biochemical, human; details: Figure 3B
[6] = biological target: T5, cysteine-free form of IDE (CF-IDE) (Homo sapiens, UniProt P14735, C819S, form not given); test: IDE activity assay with FRET1 using cysteine-free IDE; format: biochemical; details: read-out: ki CF-IDE
T5 sequence (P14735 42-1019 C819S): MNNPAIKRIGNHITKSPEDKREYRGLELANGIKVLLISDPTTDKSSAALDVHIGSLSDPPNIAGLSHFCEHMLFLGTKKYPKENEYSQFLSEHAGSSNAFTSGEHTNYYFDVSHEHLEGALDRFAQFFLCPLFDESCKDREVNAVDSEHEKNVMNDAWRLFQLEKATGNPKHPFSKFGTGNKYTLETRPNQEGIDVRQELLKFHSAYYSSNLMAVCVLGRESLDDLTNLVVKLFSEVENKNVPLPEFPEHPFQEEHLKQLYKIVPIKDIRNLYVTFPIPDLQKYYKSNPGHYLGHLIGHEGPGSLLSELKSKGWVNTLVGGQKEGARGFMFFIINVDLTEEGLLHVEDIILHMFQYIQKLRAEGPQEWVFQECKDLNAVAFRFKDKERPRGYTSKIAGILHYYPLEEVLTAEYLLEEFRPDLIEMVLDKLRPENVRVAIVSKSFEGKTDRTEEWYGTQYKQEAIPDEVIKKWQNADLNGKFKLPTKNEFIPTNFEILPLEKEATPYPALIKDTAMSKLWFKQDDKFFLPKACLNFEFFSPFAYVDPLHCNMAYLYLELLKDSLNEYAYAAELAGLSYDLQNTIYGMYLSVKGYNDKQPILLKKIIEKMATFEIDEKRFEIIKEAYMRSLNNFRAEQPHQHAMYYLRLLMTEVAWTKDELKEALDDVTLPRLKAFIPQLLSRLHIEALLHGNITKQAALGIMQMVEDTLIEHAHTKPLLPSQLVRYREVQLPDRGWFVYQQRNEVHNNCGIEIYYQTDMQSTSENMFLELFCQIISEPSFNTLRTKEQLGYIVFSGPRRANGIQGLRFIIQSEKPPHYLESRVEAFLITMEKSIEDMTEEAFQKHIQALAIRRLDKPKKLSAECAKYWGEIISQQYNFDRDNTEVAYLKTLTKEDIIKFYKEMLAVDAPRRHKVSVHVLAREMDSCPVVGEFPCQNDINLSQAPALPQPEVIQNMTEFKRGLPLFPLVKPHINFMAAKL

[7] = read-out: IC50^app cell-based, Table 1, HEK-293 cells, extracellular IDE
[8] = read-out: IC50^app cell-free, Table 1, WT-IDE, FRET1

reversibility of WT-IDE inhibition by treatment with dithiothreitol (WT-IDE [1]; DTT treatment, Figure 2E): reversible | activity in the presence of excess DTT, ß-mercaptoethanol or reduced glutathione (WT-IDE [1]; excess reducing agent, Supplementary Figure S1A): no activity was detected | effect on intracellular pools of IDE after prolonged incubation of intact cells [2]: unaffected | pIC50 (extracellular IDE; [7]): 5.85 | pIC50 (extracellular IDE; read-out: IC50^app cell-based, Table 2): 5.85 | reversibility of inhibition in dilution experiments (WT-IDE [3]): irreversible | pIC50 ([4]; read-out: IC50^app against WT-IDE, cell-free): 6.63 | pIC50 [4, 8]: 6.64 | kinhib (WT-IDE [5]): 2.05 min⁻¹ | pKi [6]: 5.09
SMILES: O=c1c2ccccc2sn1-c1cc(S(=O)(=O)N2CCOCC2)ccc1N1CCOCC1 [Compound 1]
inhibition of single-cysteine mutant sC819 (IDE mutant sC819): strongly inhibited | inhibition of single-cysteine mutant sC812 (IDE mutant sC812): no significant effect

pIC50 (extracellular IDE; [7]): 5.68 | pIC50 [4, 8]: 6.27
SMILES: O=C(O)c1ccccc1NS(=O)(=O)c1cccc(-n2sc3ccccc3c2=O)c1 [Compound 2]

pIC50 (extracellular IDE; [7]): 5.40 | pIC50 [4, 8]: 5.99
SMILES: Cc1ccc(-n2sc3ccccc3c2=O)cc1S(=O)(=O)N1CCCCC1 [Compound 3]

pIC50 (extracellular IDE; [7]): 5.25 | pIC50 [4, 8]: 5.95
SMILES: O=c1c2ccccc2sn1-c1cc(S(=O)(=O)N2CCOCC2)ccc1N1CCCC1 [Compound 4]

activity by hit cutoff criteria (extracellular IDE): inactive | pIC50 (extracellular IDE; [7]): < 5.00
SMILES: CN(C)S(=O)(=O)c1cccc(-n2sc3ccccc3c2=O)c1 [Compound 5]

activity by hit cutoff criteria (extracellular IDE): inactive | pIC50 (extracellular IDE; [7]): < 5.00 | pIC50 [4, 8]: < 5.00
SMILES: O=c1c2ccccc2sn1-c1ccc(S(=O)(=O)N2CCCC2)cc1 [Compound 6]

activity by hit cutoff criteria (extracellular IDE): active | pIC50 (extracellular IDE; [7]): 5.41 | pIC50 [4, 8]: 5.74
SMILES: O=c1c2cc(F)ccc2sn1-c1ccccc1 [Compound 7]

pIC50 (extracellular IDE): 6.92 | pIC50 [4]: 7.15 | kinhib (WT-IDE [5]): 15.3 min⁻¹ | pKi [6]: 5.10
SMILES: O=c1c2cc(C(F)(F)F)ccc2sn1-c1cc(S(=O)(=O)N2CCOCC2)ccc1N1CCOCC1 [Compound 9, 2-(2-morpholin-4-yl-5-morpholin-4-ylsulfonylphenyl)-5-(trifluoromethyl)-1,2-benzothiazol-3-one]

SMILES: CCN1C(=O)C=CC1=O [NEM, N-ethylmaleimide, reference compound]
inhibition of single-cysteine mutant sC819 (IDE mutant sC819): completely inhibited | reversibility of inhibition in dilution experiments (WT-IDE [3]): irreversible | inhibition of single-cysteine mutant sC812 (IDE mutant sC812): completely inhibited

From paper PMC10127574 (ACS chemical biology, 2015)
